Results as given in publication PMC2841041 (Developmental cell, 2010).
Peptide text beside a SMILES is read from it. * marks the point of attachment. Cbz = O=C(OCc1ccccc1)*; CH2F = FC*

Assays:
[1] = test system: HeLa cells expressing APP-CFP; assay: Immunoblot of APP-CFP fragments; assay type: cell-based; settings: for C31 fragment levels/formation: DAPT-treated cells
Outline: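 HeLa cells transfected (Lipofectamine 2000, 1 h, 37°C, no FBS) with C-terminally CFP-tagged APP (wild-type, D664A or F689A/F690A/E691A), or μ4-siRNA-depleted twice and then APP-CFP-transfected. Analysed 8–16 h post-transfection after 16 h ± 250 nM DAPT, 100 μM E-64 and/or 200 μM Z-VAD-FMK. Pellet/supernatant fractionation in some runs. SDS-PAGE, anti-GFP immunoblot. Fragment levels given as mean ± SD of three experiments.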

[2] = test system: HeLa cells; assay: Pulse-chase / immunoblot analysis of APP processing and CTF levels; assay type: cell-based; settings: 250 nM DAPT; decrease elicited by FFE mutation or μ4 depletion
[3] = test system: HeLa cells expressing CTFβ-GFP; assay: Processing of CTFβ-GFP; assay type: cell-based; settings: immunoblot, antibody to GFP; for CTFα and C31 from CTFβ-GFP: DAPT-treated cells
Outline: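 CTFβ-GFP (wild-type, D664A or F689A/F690A/E691A) expressed in HeLa cells, or in mock- or μ4-siRNA-depleted cells. Same handling: lipofection, 8–16 h, then 16 h ± 250 nM DAPT, 100 μM E-64 and/or 200 μM Z-VAD-FMK, anti-GFP immunoblot; mean ± SD, n=3. Aβ: 4 h [35S]Met-Cys labelling at 37°C, medium immunoprecipitated with 6E10, Tricine 10–20% gels, fluorography; mean ± SD, n=4.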

[4] = test system: μ1, μ2 and μ3 subunits; assay: Y2H of APP signal with other AP μ subunits; assay type: binding
[5] = test system: APP distribution in HeLa cells; assay: Immunofluorescence microscopy, intracellular distribution of APP; assay type: cell-based
[6] = target: T1, recombinant μ4 C-terminal domain (Homo sapiens, UniProt O00189, C235S/C431S); assay: Isothermal titration calorimetry; assay type: binding; settings: purified components, synthetic peptide
T1 sequence (O00189 160-453 C235S/C431S): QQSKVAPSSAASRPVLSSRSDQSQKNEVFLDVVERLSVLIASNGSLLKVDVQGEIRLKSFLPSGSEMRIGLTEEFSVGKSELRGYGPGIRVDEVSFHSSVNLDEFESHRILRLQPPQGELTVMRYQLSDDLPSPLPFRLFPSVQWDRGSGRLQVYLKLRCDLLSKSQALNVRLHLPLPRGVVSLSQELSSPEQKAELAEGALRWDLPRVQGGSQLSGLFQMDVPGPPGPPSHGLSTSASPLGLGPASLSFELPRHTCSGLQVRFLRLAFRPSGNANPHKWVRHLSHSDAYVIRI

[7] = test system: μ4 subunit of AP-4; assay: Yeast two-hybrid; assay type: binding, human; settings: His-deficient plates, 30°C
[8] = test system: ε, β4 and σ4 subunits of AP-4; assay: Y2H of APP tail with other AP-4 subunits; assay type: binding
[9] = test system: mutant μ4; assay: Yeast two-hybrid; assay type: binding, human
Outline: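 Yeast co-transformed with Gal4ad fused to wild-type or point-mutant human μ4 (mutations introduced by site-directed mutagenesis) and Gal4bd fused to the APP tail (human APP695 template). Cells spotted on His-deficient and His-containing plates and incubated at 30°C; growth on −His scored as interaction. Controls: Gal4bd-mouse p53 with Gal4ad-SV40 large T antigen.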

[10] = target: T2, recombinant μ4 C-terminal domain (160–453; C235S, C431S) (human, UniProt O00189 160-453, C235S | C431S); assay: ITC
T2 sequence (looked up): T1 sequence (O00189 160-453 C235S/C431S)

Molecule: C[C@H](NC(=O)Cc1cc(F)cc(F)c1)C(=O)N[C@H](C(=O)OC(C)(C)C)c1ccccc1 [DAPT]
- C31 fragment levels/formation ([1]; immunoblot, antibody to GFP): increased the levels of a smaller, soluble fragment
- difference in AICDγ-CFP levels / CTF accumulation with DAPT ([1]; FFE mutation or μ4 depletion, incubation with DAPT): abolished by incubation with DAPT, resulting in the accumulation of equal amounts of CTFs under all conditions
- AICDγ-CFP formation/levels ([1]; immunoblot, antibody to GFP): precluded AICDγ-CFP formation
- CTFα-CFP levels ([1]; immunoblot, antibody to GFP, DAPT 250 nM): increased CTFα-CFP levels
- effect of DAPT on the decrease in steady-state CTFα levels [2]: abrogated the decrease in steady-state CTFα levels
- AICDγ formation/levels from CTFβ-GFP [3]: prevented AICDγ formation
- CTFα and C31 from CTFβ-GFP [3]: resulted in the appearance of CTFα and C31

Molecule: YKFFE
- Y2H interaction with μ1, μ2, μ3 [4]: does not bind to these μ subunits

Molecule: C[C@@H]1C[C@@H]([C@H](O)CC2CC(=O)NC(=O)C2)C(=O)[C@@H](C)C1 [cycloheximide, reference compound]
- effect on APP-WT staining ([5]; inhibition of protein synthesis, mock- and μ4-depleted cells): rapid disappearance of APP-WT staining in both mock- and μ4-depleted cells

Molecule: ENPTAKAAEQ
- binding site number / binding by ITC [6]: but not a substituted ENPTAKAAEQ variant, bound

Molecule: COC(=O)C[C@H](NC(=O)[C@H](C)NC(=O)[C@@H](NC(=O)OCc1ccccc1)C(C)C)C(=O)CF [Z-VAD-FMK] (Cbz-Val-Ala-Asp(OMe)-CH2F)
- C31 fragment levels/formation ([1]; immunoblot, antibody to GFP): prevented
- CTFα and C31 from CTFβ-GFP [3]: absence

Molecule: YKYLE
- Y2H interaction with μ4 [7]: indeed bind to μ4

Molecule: APP-WT: wild-type APP expressed in HeLa cells
- localization of APP to endosomes ([5]; HeLa cells, normal conditions, n=11): 74 ± 8%

Molecule: YRFLE
- Y2H interaction with μ4 [7]: indeed bind to μ4

Molecule: APP tail: cytosolic tail of APP fused to Gal4bd
- Y2H interaction with ε, β4 and σ4 [8]: did not bind to the APP tail
- Y2H binding to μ4 S257A/H256A/F255A ([9]; Ser-257 to Ala together with His-256 and Phe-255 to Ala): completely abolished binding
- Y2H binding to μ4 F255A/R283D ([9]; double mutation of Phe-255 and Arg-283): completely abrogated
- Y2H binding to μ4 S257A ([9]; mutation of Ser-257 to Ala): no detectable effect
- Y2H binding to μ4 H256A, E265A or R283A ([9]; single mutation of His-256, Glu-265, Arg-283 to Ala): little or no effect on the interaction
- Y2H binding to μ4 F255A or R283D ([9]; single mutation of Phe-255 to Ala, or Arg-283 to Asp): drastically reduced
- Y2H binding to μ4 H256A/E265A/R283A ([9]; triple mutation): greatly decreased the interaction
- Y2H interaction with μ4 [7]: interacted exclusively with the μ4 subunit of AP-4

Molecule: ENPTYKFFEQ [synthetic ENPTYKFFEQ peptide derived from the APP tail]
- stoichiometry N [10]: 1
